# Values joined by “and” are separate entries in the source; they are usually repeats but may differ in a detail not shown here. Equal values may be shown once.
# Legend:
# Assay type in all cases: toxicity, cell-based
# [1] = system: Fibroblast; assay: Multiplex assay against human fibroblast; conditions: number of replicates 2
# Method in brief: (§1)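 Live cells were stained at seeding with Hoechst33342, BioTracker Green Microtubule Cytoskeleton Dye, MitoTracker Red and Annexin V Alexa Fluor 680. Following compound addition, they were imaged on a CQ1 microscope at 37°C and 5% CO2 and gated by CellPathfinder machine learning into Hoechst high-intensity objects or normal cells, with normal cells split into healthy, pyknosed or fragmented nuclei and pyknosed cells into mitotic or apoptotic. Tubulin, mitochondrial-mass and membrane-permeability phenotypes are per cents of healthy-nucleus cells.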
# [2] = system: HEK-293T; assay: Multiplex assay against HEK293T; conditions: human, number of replicates 2; method in brief: as §1
# [3] = system: U2OS; assay: Multiplex assay against U2OS; conditions: human, number of replicates 2; method in brief: as §1
# [4] = 12 h, 1 µM, compound concentration 1 uM
# [5] = 12 h, 10 µM, compound concentration 10 uM
# [6] = 24 h, 1 µM, compound concentration 1 uM
# [7] = 24 h, 10 µM, compound concentration 10 uM
# [8] = 48 h, 1 µM, compound concentration 1 uM
# [9] = 48 h, 10 µM, compound concentration 10 uM
smiles,measurement,setting,value
CSc1cc2c(cc1C(F)(F)F)N(C(=O)Nc1cccnc1)CC2,Population Apoptotic (%),[1]; [4],50% and 34%
same,Population Fragmented Nuclei (%),[1]; [4],9% and 17%
same,Population Healthy Nuclei (%),[1]; [4],75% and 64%
same,Population Hoechst High Intensity Objects (%),[1]; [4],0%
same,Population Membrane Permeable-Phenotype (%),[1]; [4],6% and 2%
same,Population Mitochondria Different-Phenotype (%),[1]; [4],0% and 2%
same,Population Mitotic Cells (%),[1]; [4],50% and 65%
same,Population Normal (%),[1]; [4],100%
same,Population Pyknosed Nuclei (%),[1]; [4],15% and 17%
same,Population Tubulin-Different-Phenotype (%),[1]; [4],5% and 10%
same,Total Cell Count,[1]; [4],144 and 180
same,Population Apoptotic (%),[1]; [5],22% and 26%
same,Population Fragmented Nuclei (%),[1]; [5],4% and 13%
same,Population Healthy Nuclei (%),[1]; [5],84% and 71%
same,Population Hoechst High Intensity Objects (%),[1]; [5],0%
same,Population Membrane Permeable-Phenotype (%),[1]; [5],2% and 5%
same,Population Mitochondria Different-Phenotype (%),[1]; [5],0%
same,Population Mitotic Cells (%),[1]; [5],77% and 73%
same,Population Normal (%),[1]; [5],100%
same,Population Pyknosed Nuclei (%),[1]; [5],11% and 15%
same,Population Tubulin-Different-Phenotype (%),[1]; [5],8% and 2%
same,Total Cell Count,[1]; [5],162 and 152
same,Population Apoptotic (%),[1]; [6],42% and 51%
same,Population Fragmented Nuclei (%),[1]; [6],5% and 14%
same,Population Healthy Nuclei (%),[1]; [6],80% and 65%
same,Population Hoechst High Intensity Objects (%),[1]; [6],0%
same,Population Membrane Permeable-Phenotype (%),[1]; [6],1% and 4%
same,Population Mitochondria Different-Phenotype (%),[1]; [6],0%
same,Population Mitotic Cells (%),[1]; [6],57% and 48%
same,Population Normal (%),[1]; [6],100% and 99%
same,Population Pyknosed Nuclei (%),[1]; [6],13% and 20%
same,Population Tubulin-Different-Phenotype (%),[1]; [6],9% and 11%
same,Total Cell Count,[1]; [6],142 and 185
same,Population Apoptotic (%),[1]; [7],20% and 33%
same,Population Fragmented Nuclei (%),[1]; [7],9% and 15%
same,Population Healthy Nuclei (%),[1]; [7],81% and 73%
same,Population Hoechst High Intensity Objects (%),[1]; [7],0%
same,Population Membrane Permeable-Phenotype (%),[1]; [7],4% and 3%
same,Population Mitochondria Different-Phenotype (%),[1]; [7],0%
same,Population Mitotic Cells (%),[1]; [7],80% and 66%
same,Population Normal (%),[1]; [7],100%
same,Population Pyknosed Nuclei (%),[1]; [7],8% and 11%
same,Population Tubulin-Different-Phenotype (%),[1]; [7],9% and 3%
same,Total Cell Count,[1]; [7],173 and 156
same,Population Apoptotic (%),[1]; [8],55% and 70%
same,Population Fragmented Nuclei (%),[1]; [8],14% and 16%
same,Population Healthy Nuclei (%),[1]; [8],73% and 70%
same,Population Hoechst High Intensity Objects (%),[1]; [8],0%
same,Population Membrane Permeable-Phenotype (%),[1]; [8],5% and 8%
same,Population Mitochondria Different-Phenotype (%),[1]; [8],0%
same,Population Mitotic Cells (%),[1]; [8],44% and 29%
same,Population Normal (%),[1]; [8],99% and 100%
same,Population Pyknosed Nuclei (%),[1]; [8],11% and 12%
same,Population Tubulin-Different-Phenotype (%),[1]; [8],4% and 7%
same,Total Cell Count,[1]; [8],158 and 187
same,Population Apoptotic (%),[1]; [9],54% and 46%
same,Population Fragmented Nuclei (%),[1]; [9],7% and 14%
same,Population Healthy Nuclei (%),[1]; [9],86% and 76%
same,Population Hoechst High Intensity Objects (%),[1]; [9],0%
same,Population Membrane Permeable-Phenotype (%),[1]; [9],3% and 2%
same,Population Mitochondria Different-Phenotype (%),[1]; [9],0%
same,Population Mitotic Cells (%),[1]; [9],45% and 53%
same,Population Normal (%),[1]; [9],100%
same,Population Pyknosed Nuclei (%),[1]; [9],5% and 9%
same,Population Tubulin-Different-Phenotype (%),[1]; [9],4% and 3%
same,Total Cell Count,[1]; [9],188 and 164
same,Population Apoptotic (%),[2]; [4],48% and 46%
same,Population Fragmented Nuclei (%),[2]; [4],2% and 3%
same,Population Healthy Nuclei (%),[2]; [4],87% and 85%
same,Population Hoechst High Intensity Objects (%),[2]; [4],4% and 5%
same,Population Membrane Permeable-Phenotype (%),[2]; [4],4% and 3%
same,Population Mitochondria Different-Phenotype (%),[2]; [4],9% and 18%
same,Population Mitotic Cells (%),[2]; [4],51% and 53%
same,Population Normal (%),[2]; [4],95% and 94%
same,Population Pyknosed Nuclei (%),[2]; [4],10%
same,Population Tubulin-Different-Phenotype (%),[2]; [4],41% and 47%
same,Total Cell Count,[2]; [4],690 and 549
same,Population Apoptotic (%),[2]; [5],51% and 43%
same,Population Fragmented Nuclei (%),[2]; [5],5% and 2%
same,Population Healthy Nuclei (%),[2]; [5],84%
same,Population Hoechst High Intensity Objects (%),[2]; [5],5%
same,Population Membrane Permeable-Phenotype (%),[2]; [5],3%
same,Population Mitochondria Different-Phenotype (%),[2]; [5],5% and 14%
same,Population Mitotic Cells (%),[2]; [5],48% and 56%
same,Population Normal (%),[2]; [5],94%
same,Population Pyknosed Nuclei (%),[2]; [5],9% and 12%
same,Population Tubulin-Different-Phenotype (%),[2]; [5],39%
same,Total Cell Count,[2]; [5],679 and 494
same,Population Apoptotic (%),[2]; [6],25% and 42%
same,Population Fragmented Nuclei (%),[2]; [6],5% and 4%
same,Population Healthy Nuclei (%),[2]; [6],88% and 87%
same,Population Hoechst High Intensity Objects (%),[2]; [6],6% and 5%
same,Population Membrane Permeable-Phenotype (%),[2]; [6],2%
same,Population Mitochondria Different-Phenotype (%),[2]; [6],3% and 6%
same,Population Mitotic Cells (%),[2]; [6],74% and 57%
same,Population Normal (%),[2]; [6],93% and 94%
same,Population Pyknosed Nuclei (%),[2]; [6],5% and 8%
same,Population Tubulin-Different-Phenotype (%),[2]; [6],27% and 31%
same,Total Cell Count,[2]; [6],1189 and 774
same,Population Apoptotic (%),[2]; [7],20% and 36%
same,Population Fragmented Nuclei (%),[2]; [7],10% and 6%
same,Population Healthy Nuclei (%),[2]; [7],85% and 87%
same,Population Hoechst High Intensity Objects (%),[2]; [7],5% and 7%
same,Population Membrane Permeable-Phenotype (%),[2]; [7],3% and 2%
same,Population Mitochondria Different-Phenotype (%),[2]; [7],2% and 5%
same,Population Mitotic Cells (%),[2]; [7],79% and 63%
same,Population Normal (%),[2]; [7],94% and 92%
same,Population Pyknosed Nuclei (%),[2]; [7],4% and 6%
same,Population Tubulin-Different-Phenotype (%),[2]; [7],26% and 21%
same,Total Cell Count,[2]; [7],1164 and 681
same,Population Apoptotic (%),[2]; [8],5% and 7%
same,Population Fragmented Nuclei (%),[2]; [8],14% and 9%
same,Population Healthy Nuclei (%),[2]; [8],83% and 88%
same,Population Hoechst High Intensity Objects (%),[2]; [8],9% and 10%
same,Population Membrane Permeable-Phenotype (%),[2]; [8],6% and 4%
same,Population Mitochondria Different-Phenotype (%),[2]; [8],0%
same,Population Mitotic Cells (%),[2]; [8],94% and 92%
same,Population Normal (%),[2]; [8],90% and 89%
same,Population Pyknosed Nuclei (%),[2]; [8],2%
same,Population Tubulin-Different-Phenotype (%),[2]; [8],14% and 17%
same,Total Cell Count,[2]; [8],2977 and 1800
same,Population Apoptotic (%),[2]; [9],5% and 6%
same,Population Fragmented Nuclei (%),[2]; [9],20% and 12%
same,Population Healthy Nuclei (%),[2]; [9],77% and 84%
same,Population Hoechst High Intensity Objects (%),[2]; [9],9% and 7%
same,Population Membrane Permeable-Phenotype (%),[2]; [9],7% and 6%
same,Population Mitochondria Different-Phenotype (%),[2]; [9],0% and 1%
same,Population Mitotic Cells (%),[2]; [9],94% and 93%
same,Population Normal (%),[2]; [9],90% and 92%
same,Population Pyknosed Nuclei (%),[2]; [9],1% and 2%
same,Population Tubulin-Different-Phenotype (%),[2]; [9],11% and 13%
same,Total Cell Count,[2]; [9],2869 and 1725
same,Population Apoptotic (%),[3]; [4],33% and 45%
same,Population Healthy Nuclei (%),[3]; [4],61% and 90%
same,Population Hoechst High Intensity Objects (%),[3]; [4],0%
same,Population Membrane Permeable-Phenotype (%),[3]; [4],0% and 2%
same,Population Mitochondria Different-Phenotype (%),[3]; [4],0% and 1%
same,Population Mitotic Cells (%),[3]; [4],66% and 54%
same,Population Normal (%),[3]; [4],100%
same,Population Pyknosed Nuclei (%),[3]; [4],17% and 8%
same,Population Tubulin-Different-Phenotype (%),[3]; [4],71% and 84%
same,Population Apoptotic (%),[3]; [5],42% and 66%
same,Population Healthy Nuclei (%),[3]; [5],82% and 50%
same,Population Hoechst High Intensity Objects (%),[3]; [5],0% and 3%
same,Population Membrane Permeable-Phenotype (%),[3]; [5],0% and 7%
same,Population Mitochondria Different-Phenotype (%),[3]; [5],0%
same,Population Mitotic Cells (%),[3]; [5],57% and 33%
same,Population Normal (%),[3]; [5],100% and 96%
same,Population Pyknosed Nuclei (%),[3]; [5],12% and 11%
same,Population Tubulin-Different-Phenotype (%),[3]; [5],94% and 38%
same,Population Apoptotic (%),[3]; [6],60% and 26%
same,Population Healthy Nuclei (%),[3]; [6],69% and 89%
same,Population Hoechst High Intensity Objects (%),[3]; [6],0%
same,Population Membrane Permeable-Phenotype (%),[3]; [6],3% and 1%
same,Population Mitochondria Different-Phenotype (%),[3]; [6],0%
same,Population Mitotic Cells (%),[3]; [6],40% and 73%
same,Population Normal (%),[3]; [6],100%
same,Population Pyknosed Nuclei (%),[3]; [6],12% and 6%
same,Population Tubulin-Different-Phenotype (%),[3]; [6],66% and 84%
same,Population Apoptotic (%),[3]; [7],100% and 45%
same,Population Healthy Nuclei (%),[3]; [7],66% and 88%
same,Population Hoechst High Intensity Objects (%),[3]; [7],2% and 0%
same,Population Membrane Permeable-Phenotype (%),[3]; [7],0% and 1%
same,Population Mitochondria Different-Phenotype (%),[3]; [7],0% and 1%
same,Population Normal (%),[3]; [7],97% and 100%
same,Population Pyknosed Nuclei (%),[3]; [7],11% and 7%
same,Population Tubulin-Different-Phenotype (%),[3]; [7],58% and 93%
same,Population Apoptotic (%),[3]; [8],83% and 46%
same,Population Fragmented Nuclei (%),[3]; [8],6% and 2%
same,Population Healthy Nuclei (%),[3]; [8],83% and 90%
same,Population Hoechst High Intensity Objects (%),[3]; [8],3% and 0%
same,Population Membrane Permeable-Phenotype (%),[3]; [8],6% and 1%
same,Population Mitochondria Different-Phenotype (%),[3]; [8],0%
same,Population Normal (%),[3]; [8],96% and 100%
same,Population Pyknosed Nuclei (%),[3]; [8],10% and 6%
same,Population Tubulin-Different-Phenotype (%),[3]; [8],67% and 85%
same,Population Apoptotic (%),[3]; [9],29% and 42%
same,Population Fragmented Nuclei (%),[3]; [9],3% and 10%
same,Population Healthy Nuclei (%),[3]; [9],89% and 75%
same,Population Hoechst High Intensity Objects (%),[3]; [9],0% and 2%
same,Population Membrane Permeable-Phenotype (%),[3]; [9],1% and 0%
same,Population Mitochondria Different-Phenotype (%),[3]; [9],0%
same,Population Mitotic Cells (%),[3]; [9],70% and 57%
same,Population Normal (%),[3]; [9],100% and 98%
same,Population Pyknosed Nuclei (%),[3]; [9],7% and 14%
same,Population Tubulin-Different-Phenotype (%),[3]; [9],94% and 40%
